Measured values from ChEMBL document CHEMBL1141363, “Synthesis and evaluation of novel heterocyclic MMP inhibitors” (Bioorg Med Chem Lett, 2007).

What was measured:
[1] = target: T1, Interstitial collagenase (Homo sapiens, UniProt P03956); experiment: Inhibition of MMP1
T1 sequence (P03956 whole entry): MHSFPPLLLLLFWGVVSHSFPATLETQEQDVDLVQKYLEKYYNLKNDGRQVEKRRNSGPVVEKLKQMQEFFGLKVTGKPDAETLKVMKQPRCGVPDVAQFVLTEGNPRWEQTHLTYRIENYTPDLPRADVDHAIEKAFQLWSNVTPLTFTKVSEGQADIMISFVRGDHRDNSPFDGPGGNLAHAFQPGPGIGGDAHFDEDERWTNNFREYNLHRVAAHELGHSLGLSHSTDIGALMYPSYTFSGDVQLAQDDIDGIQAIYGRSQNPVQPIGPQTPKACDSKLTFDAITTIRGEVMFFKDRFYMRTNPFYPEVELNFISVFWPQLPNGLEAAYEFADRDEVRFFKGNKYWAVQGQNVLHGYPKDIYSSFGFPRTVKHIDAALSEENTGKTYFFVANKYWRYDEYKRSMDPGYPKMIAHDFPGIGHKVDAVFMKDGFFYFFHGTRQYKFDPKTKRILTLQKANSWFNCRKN
Procedure, shortened: (§1)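 Catalytic domains used at final levels of 85 nM (MMP-1), 24 nM (MMP-2), 18 nM (MMP-9) and 84 nM (MMP-12). Each enzyme was premixed with compound (serial 1:2 dilutions, 150 to 1.2) for 30 min at 37 °C. Substrate was added in 50 mM Hepes with 5 mM CaCl2 and 0.05% w/w Brij-35, pH 7.5, then incubated 30 min. Fluorescence read at ex 328/em 393 nm over 45 min, every 50 s.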

[2] = target: Macrophage metalloelastase (Homo sapiens, UniProt P39900); experiment: Inhibition of MMP12; procedure, shortened: as §1
Macrophage metalloelastase, sequence (P39900 whole entry): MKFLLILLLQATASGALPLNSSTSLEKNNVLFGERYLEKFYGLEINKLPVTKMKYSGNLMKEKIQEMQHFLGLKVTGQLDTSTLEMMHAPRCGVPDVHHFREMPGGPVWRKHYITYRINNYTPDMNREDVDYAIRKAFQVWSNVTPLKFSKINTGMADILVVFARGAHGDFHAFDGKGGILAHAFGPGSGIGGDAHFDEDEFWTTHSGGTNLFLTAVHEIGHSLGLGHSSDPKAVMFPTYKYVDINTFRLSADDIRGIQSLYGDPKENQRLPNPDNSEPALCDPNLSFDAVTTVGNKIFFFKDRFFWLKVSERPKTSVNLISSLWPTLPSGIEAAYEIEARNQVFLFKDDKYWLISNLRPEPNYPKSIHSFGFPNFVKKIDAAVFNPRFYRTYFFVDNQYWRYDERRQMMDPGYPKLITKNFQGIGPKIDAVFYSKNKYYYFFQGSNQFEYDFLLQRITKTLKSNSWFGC

[3] = target: 72 kDa type IV collagenase (Homo sapiens, UniProt P08253); experiment: Inhibition of MMP2; procedure, shortened: as §1
72 kDa type IV collagenase, sequence (P08253 whole entry): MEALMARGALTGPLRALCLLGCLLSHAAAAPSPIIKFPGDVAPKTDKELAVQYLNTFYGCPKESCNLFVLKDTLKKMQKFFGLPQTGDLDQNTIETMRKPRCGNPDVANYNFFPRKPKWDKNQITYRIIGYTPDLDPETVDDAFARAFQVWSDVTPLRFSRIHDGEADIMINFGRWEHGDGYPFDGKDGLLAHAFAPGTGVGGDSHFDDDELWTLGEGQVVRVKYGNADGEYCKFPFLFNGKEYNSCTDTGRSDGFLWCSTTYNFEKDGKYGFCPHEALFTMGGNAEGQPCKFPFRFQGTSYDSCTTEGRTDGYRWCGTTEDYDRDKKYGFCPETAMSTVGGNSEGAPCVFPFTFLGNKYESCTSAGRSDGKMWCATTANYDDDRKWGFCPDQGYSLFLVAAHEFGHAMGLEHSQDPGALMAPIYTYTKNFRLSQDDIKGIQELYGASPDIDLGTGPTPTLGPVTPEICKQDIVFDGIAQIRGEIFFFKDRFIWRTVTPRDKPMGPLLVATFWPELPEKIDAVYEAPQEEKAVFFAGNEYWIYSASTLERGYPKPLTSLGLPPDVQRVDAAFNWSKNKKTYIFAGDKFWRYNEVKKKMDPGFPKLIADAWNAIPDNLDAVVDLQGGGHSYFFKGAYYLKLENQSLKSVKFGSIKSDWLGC

[4] = target: Matrix metalloproteinase-9 (Homo sapiens, UniProt P14780); experiment: Inhibition of MMP9; procedure, shortened: as §1
Matrix metalloproteinase-9, sequence (P14780 whole entry): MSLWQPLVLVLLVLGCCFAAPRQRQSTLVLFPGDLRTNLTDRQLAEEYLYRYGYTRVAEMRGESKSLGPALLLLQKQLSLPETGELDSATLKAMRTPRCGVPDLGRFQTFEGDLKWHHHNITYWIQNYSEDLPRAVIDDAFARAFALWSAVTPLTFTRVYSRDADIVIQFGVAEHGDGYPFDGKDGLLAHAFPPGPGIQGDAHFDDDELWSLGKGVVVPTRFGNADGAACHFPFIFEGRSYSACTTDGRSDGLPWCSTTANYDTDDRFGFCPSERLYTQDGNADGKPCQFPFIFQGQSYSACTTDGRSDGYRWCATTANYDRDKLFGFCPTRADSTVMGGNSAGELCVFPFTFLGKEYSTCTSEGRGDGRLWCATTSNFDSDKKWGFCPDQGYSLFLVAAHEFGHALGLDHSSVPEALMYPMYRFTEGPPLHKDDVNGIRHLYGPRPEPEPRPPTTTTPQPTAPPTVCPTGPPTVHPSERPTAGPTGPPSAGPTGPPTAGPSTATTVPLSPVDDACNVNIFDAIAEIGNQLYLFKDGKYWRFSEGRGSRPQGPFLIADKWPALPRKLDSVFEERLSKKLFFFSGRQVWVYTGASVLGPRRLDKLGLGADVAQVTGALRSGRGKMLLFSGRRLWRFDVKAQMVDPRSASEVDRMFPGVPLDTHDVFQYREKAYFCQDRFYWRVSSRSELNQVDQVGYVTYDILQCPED

Structure (SMILES)	IC50 [1]	IC50 [2]	IC50 [3]	IC50 [4]
O=C(OCc1ccc(C(F)(F)F)cc1)c1cccc(=O)[nH]1	24 µM	64 µM	112 µM	101 µM
C1=C(n2cc(C3=NCCO3)nn2)CCCC1	> 150 µM	> 150 µM	> 150 µM	> 150 µM
O=C(OC1CCC1)c1cccc(=O)[nH]1	25 µM	51 µM	66 µM	62 µM
COc1cccc(COC(=O)c2cccc(=O)[nH]2)c1	69 µM	69 µM	70 µM	88 µM
COc1ccc(COC(=O)c2cccc(=O)[nH]2)cc1	99 µM	105 µM	110 µM	100 µM
O=C(OCCCCOc1ccccc1)c1cccc(=O)[nH]1	67 µM	82 µM	90 µM	94 µM
O=C(OCc1ccccc1F)c1cccc(=O)[nH]1	64 µM	68 µM	71 µM	76 µM
O=C(OCc1ccc(F)cc1)c1cccc(=O)[nH]1	23 µM	65 µM	71 µM	3 µM
Cc1ccc(COC(=O)c2cccc(=O)[nH]2)cc1	65 µM	69 µM	73 µM	68 µM
O=C(OCc1cccc(C(F)(F)F)c1)c1cccc(=O)[nH]1	28 µM	82 µM	> 150 µM	> 150 µM
CC(C)=CCOC(=O)c1cccc(=O)[nH]1	37 µM	67 µM	72 µM	69 µM
CC#CCOC(=O)c1cccc(=O)[nH]1	50 µM	71 µM	70 µM	68 µM
O=C(OC1CCCCC1)c1cccc(=O)[nH]1	32 µM	71 µM	101 µM	94 µM
O=C(OCCc1ccccc1)c1cccc(=O)[nH]1	47 µM	68 µM	69 µM	81 µM
O=C(OCc1cccc(F)c1)c1cccc(=O)[nH]1	28 µM	16 µM	70 µM	50 µM
O=C(OCc1ccccc1)c1cccc(=O)[nH]1	30 µM	69 µM	65 µM	69 µM
O=C(OCCOc1ccccc1)c1cccc(=O)[nH]1	59 µM	79 µM	> 150 µM	127 µM
